ChEMBL document CHEMBL1123379, “Cardiotonic agents. 2. Synthesis and structure-activity relationships in a new class of 6-, 7-, and 8-pyridyl-2(1H)-quinolone derivatives” (1986)

Tests used:
Cavia porcellus [1] = species on record: Cavia porcellus; test: Positive inotropic effect in isolated left guinea pig atria.; format: functional; conditions: read-out: ED50 (the source's name)
Summary of the method: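 Isolated left atria from guinea pigs of either sex (300–800 g), reserpine-pretreated (5 mg/kg ip) 24 h before death. Atria paced electrically at 2.5 Hz, 5 ms square pulses, voltage 50% above threshold; bath contained phentolamine 3.15×10^-4 mM. Isoprenaline dose-response curve run first to validate each preparation. Positive inotropy from dose-response curves; ED50 (mol·L⁻¹, dose giving 50% of maximum effect) by Ariens–Van Rossum method.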

Cavia porcellus [2] = species on record: Cavia porcellus; test: Intrinsic activity calculated as the ratio of the maximum response to the compound to the maximum response to isoprenaline.; format: functional

Row | SMILES | EC50 (Cavia porcellus [1]) [µM] | Intrinsic activity (Cavia porcellus [2])
1 | Oc1ccc2ccc(-c3cccnc3)cc2n1 | 8.3 | 0.67
2 | O=C1CCc2cc(-c3ccccn3)ccc2N1 | 2.55 | 0.29
3 | O=c1ccc2cc(-c3cccnc3)ccc2n1CCN1CCOCC1 | 22 | 0.58
4 | Oc1ccc2cc(-c3ccccn3)cc(O)c2n1 | 19 | 0.51
5 | COc1cc(-c2ccncc2)cc2ccc(O)nc12 | 5 | 0.88
6 | COc1cc(-c2cccnc2)cc2ccc(O)nc12 | 6.5 | 0.57
7 | COc1cc(-c2ccncc2)cc2c1NC(=O)CC2 | 6.5 | 0.68
8 | Oc1ccc2cc(-c3ccncc3)cc(Cl)c2n1 | 0.38 | 0.78
9 | c1cncc(-c2ccc3nc(OCCN4CCOCC4)ccc3c2)c1 | 15 | 0.23
10 | O=C1CCc2cc(-c3ccncc3)ccc2N1 | 14 | 0.56
11 | O=C1CCc2cc(-c3cccnc3)ccc2N1 | 1.3 | 0.67
12 | Oc1ccc2cc(-c3ccncc3)ccc2n1 | 2.5 | 0.45
13 | Oc1ccc2cc(-c3ccccn3)ccc2n1 | 15 | 0.67
14 | Oc1ccc2cc(-c3cccnc3)ccc2n1 | 0.52 | 0.67
15 | Nc1cc(Cl)c2nc(O)ccc2c1 | 100 | 0.54
16 | COc1cc(-c2cccnc2)cc2c(C)cc(O)nc12 | 16 | 0.81
17 | Oc1ccc2cccc(-c3cccnc3)c2n1 | 140 | 0.41
18 | COc1cc(-c2ccccn2)cc2ccc(O)nc12 | 9.2 | 0.72
19 | COc1cc(-c2ccccn2)cc2c1NC(=O)CC2 | 6.4 | 0.71
20 | COc1cc(-c2cccnc2)cc2c1NC(=O)CC2 | 34 | 0.68
21 | Oc1ccc2cc(-c3cccnc3)cc(Cl)c2n1 | 0.28 | 0.68
22 | Oc1ccc2cc(-c3ccccn3)cc(Cl)c2n1 | 2.05 | 0.75
23 | Cn1c(=O)ccc2cc(-c3cccnc3)ccc21 | 110 | 0.33
24 | Cc1cc(C)c(-c2ccc3nc(O)ccc3c2)c(C)n1 | 1.05 | 0.38
25 | COc1cc(-c2ccccn2)cc2c(C)cc(O)nc12 | 4.85 | 0.74
26 | COc1cc(-c2ccncc2)cc2c(C)cc(O)nc12 | 7 | 0.5
27 | Oc1ccc2cc(-c3cccnc3)cc(O)c2n1 | 0.75 | 0.72
28 | CC(C)NCC(O)c1ccc(O)c(O)c1 (configuration not stated) [ISOPROTERENOL] | – | 1
29 | Cc1[nH]c(=O)c(C#N)cc1-c1ccncc1 [MILRINONE] | 14 | 0.67
